Bioassay records: PubChem, Johns Hopkins Ion Channel Center
Compounds with a hit are over-represented: about 2.3% of the library has one in this group of screens.
TRPC4 block: inhibitors of mouse TRPC4 channel; B-score at 10 µM; AID 2247; 300,000 tested, 0.39% active; Q9QUQ5; HEK293 TRPC4beta/mu-opioid, DAMGO-evoked Fluo4 calcium flux; stronger effect = lower value;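 active = B-score over 3 SD under the library average, no early fluorescence shift, positive overall ratio signal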
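Material: HEK293 cells with stable TRPC4beta plus mu-opioid receptor expression; probe or stimulus: DAMGO in two steps, submaximal then maximal; technique: Fluo4 calcium fluorescence by kinetic imaging, 5 s 1 Hz baseline; measure: integrated fluorescence ratio relative to baseline, converted to per-well B score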
TRPC4 agonist: activators of mouse TRPC4 channel; B-score at 10 µM; AID 2237; HEK293 TRPC4beta/mu-opioid, Fluo4 calcium fluorescence; stronger effect = higher value; 310,000 tested, 0.49% active;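 active = B-score above 5 SD of library B-scores, and initial fluorescence ratio not above library mean plus 5 SD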;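 note: positive B-score marks a calcium rise read as TRPC4 activation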
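Technique: kinetic Fluo4 calcium fluorescence; Test system: TRPC4beta and mu-opioid receptor HEK293 stable cells; Measure: B-scored integrated calcium fluorescence ratio; Benchmarks: low control buffer alone, high control maximal DAMGO; Schedule: 45 min room-temperature Fluo4 loading, 110 s read.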
TRPC6 inh: blocks the mouse TRPC6 cation channel; Q61143; HEK293-TRPC6, membrane potential dye, ACh-evoked depolarization; stronger effect = lower value; B-score at 10 µM; 310,000 tested, 1.1% active;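 active = B-score under library mean minus 3 SD, initial fluorescence not abnormally high, positive integrated signal ratio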;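 note: B-score derived from integrated fluorescence ratio over the kinetic read; more negative B-score means stronger inhibition of depolarization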
Target sequence (Q61143 whole entry, looked up): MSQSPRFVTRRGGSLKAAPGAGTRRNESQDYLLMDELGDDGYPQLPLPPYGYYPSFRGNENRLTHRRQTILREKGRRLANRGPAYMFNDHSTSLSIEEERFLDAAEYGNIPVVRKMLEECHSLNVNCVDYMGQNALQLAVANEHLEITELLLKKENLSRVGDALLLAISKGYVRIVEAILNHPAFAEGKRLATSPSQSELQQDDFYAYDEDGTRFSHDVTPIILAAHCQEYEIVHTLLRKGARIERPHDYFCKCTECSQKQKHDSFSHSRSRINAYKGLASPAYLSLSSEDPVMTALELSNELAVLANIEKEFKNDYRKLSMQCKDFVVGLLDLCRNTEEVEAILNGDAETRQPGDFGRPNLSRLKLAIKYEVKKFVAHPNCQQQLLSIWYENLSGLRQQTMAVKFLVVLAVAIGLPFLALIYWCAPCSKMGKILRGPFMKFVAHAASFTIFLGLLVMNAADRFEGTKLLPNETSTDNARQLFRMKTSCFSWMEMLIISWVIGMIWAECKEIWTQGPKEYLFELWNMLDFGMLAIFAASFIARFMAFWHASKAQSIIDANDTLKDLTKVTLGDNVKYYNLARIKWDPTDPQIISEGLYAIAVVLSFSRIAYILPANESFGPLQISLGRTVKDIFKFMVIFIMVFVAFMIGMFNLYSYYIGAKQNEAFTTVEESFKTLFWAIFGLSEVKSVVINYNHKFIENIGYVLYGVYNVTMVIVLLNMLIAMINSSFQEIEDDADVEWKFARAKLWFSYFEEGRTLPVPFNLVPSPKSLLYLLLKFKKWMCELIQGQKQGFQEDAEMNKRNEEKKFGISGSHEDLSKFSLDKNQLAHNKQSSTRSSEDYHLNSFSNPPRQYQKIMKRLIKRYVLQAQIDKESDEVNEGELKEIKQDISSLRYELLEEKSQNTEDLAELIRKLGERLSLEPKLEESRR
TRPC4 PAM: allosterically enhances the mouse TRPC4 cation channel; HEK293 TRPC4beta/mu-opioid, DAMGO EC20, Fluo-4 Ca2+ flux; stronger effect = higher value; B-score at 10 µM; 310,000 tested, 0.42% active;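 active = B-score of calcium response area above 5 SD of library B-scores, with initial fluorescence ratio within 5 SD of library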;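 note: B-score of integrated fluorescence ratio over time as area under calcium response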
TRPC6 activator: activators of mouse TRPC6 channel. Q61143. HEK293-TRPC6 membrane potential dye fluorescence; stronger effect = higher value. 310,000 tested, 0.13% active. B-score at 10 µM;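 active = B-score of the integrated fluorescence ratio above library mean plus 3 SD, and starting fluorescence ratio within library mean plus 5 SD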;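 note: higher score means more depolarization so channel activation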
* = called active by the depositor; i = inactive.

SMILES	TRPC4 block	TRPC4 agonist	TRPC6 inh	TRPC4 PAM	TRPC6 activator
Clc1ccc(-c2nc3ccccc3[nH]2)cn1	i	i	i	i	i
OC1(c2cccs2)CN(c2ccc(Br)cc2)C2=[N+]1CCCS2 (stereo unspecified)	i	i	i	i	i
Cc1nc(-n2nnc3ccccc32)c2c3c(sc2n1)CCCC3	i	i	i	i	i
O=C(CN1CCC(NC(=O)c2ccccc2Cl)CC1)NCc1ccco1	i	i	i	i	i
O=C(CSc1ccc(-c2ccccn2)nn1)NCc1ccc(F)cc1	i	i	i	i	i
Cc1ccc(C)n1-c1nnc(N2CCC(C(=O)NCCCN3CC(C)CC(C)C3)CC2)s1 (stereo unspecified)	i	88*	i	i	i
Cc1cccn2c(CNCCc3ccccn3)c(C(=O)N3CCOCC3)nc12	i	171*	i	i	i
CN1CCCN(Cc2cccc3ccccc23)CC1	i	i	i	23*	i
CCCCn1c(NCc2ccc(N(C)C)cc2)nc2ccccc21	-6*	i	i	i	i
CCN(CC)C(=O)c1[nH]cnc1C(=O)N[C@@H](Cc1ccccc1)C(=O)OC(C)(C)C	i	i	i	i	i
COCCOC(=O)c1c(N)n(CCCN2CCOCC2)c2nc3ccccc3nc12	i	i	i	i	i
CCCCN(CCCC)Cc1cc2ccccc2c2c1COC2	i	i	i	i	i
Clc1ccc(CNCc2cccs2)cc1Cl	i	i	i	i	i
O=C(CCCCn1c(=O)[nH]c2ccccc2c1=O)NC1CCN(Cc2ccccc2)CC1	i	86*	i	i	i
O=C1/C(=C/c2ccc(F)c(F)c2)CSc2sccc21	i	i	i	i	i
O=C(Nc1nccs1)c1ccc(-c2ccc(F)c(Cl)c2)o1	i	i	i	i	i
CC(OC(=O)Cn1cnc2c1c(=O)n(C)c(=O)n2C)C(=O)Nc1ccc(Cl)cc1 (stereo unspecified)	-8*	i	i	i	i
Cc1ccc(-n2cnn(-c3ccc([N+](=O)[O-])cc3[N+](=O)[O-])c2=O)cc1	-6*	i	i	i	i
Cc1cc(C)cc(N/C(N)=N/c2nc(C)cc(C)n2)c1	-6*	i	i	i	i
CC(=O)C1=C(O)C(=O)N(c2ccc(C)cc2)C1c1ccccn1 (stereo unspecified)	i	i	i	i	i
O=C(Nc1ccc(F)cc1)N1CCN2C(=O)c3ccccc3C12c1ccccc1 (stereo unspecified)	-6*	i	i	i	i
CCCN(CCC)CCNC(=O)c1cc2c(=O)n(C)c3ccccc3c2n1C	i	i	i	13*	i
Cc1cc(C)nc(NC(=NCCc2c[nH]c3ccccc23)NC(=O)Nc2ccc(Cl)cc2)n1	i	i	i	i	i
CCc1ccc(NC(=O)C(C)OC(=O)CC(NC(C)=O)c2ccccc2)cc1 (stereo unspecified)	i	i	i	i	i
O=C(Nc1cc(Cl)cc(Cl)c1)c1cnn2cccnc12	i	i	i	i	i
SMILES	TRPC4 block	TRPC4 agonist	TRPC6 inh	TRPC4 PAM	TRPC6 activator
COc1ccc(-c2csc(N(CCCN(C)C)C(=O)c3ccc(F)cc3)n2)cc1	i	i	i	i	i
Cn1c(N)c(Br)c(-c2ccc(F)cc2)c(C#N)c1=O	-5*	i	i	i	i
COC(=O)c1cccc2c1-c1ccccc1/C2=N/O	-7*	i	i	i	i
COc1ccccc1CCC(=O)Nc1cc(S(=O)(=O)N2CCCCC2)ccc1N1CCN(C)CC1	i	134*	i	i	i
Cc1cc(Oc2ccc(C(C)(C)C)cc2)nc(N2CCOCC2)n1	i	i	i	18*	i
COc1ccccc1-n1cc(CN2CCCC(CO)(Cc3cccc(Cl)c3)C2)cn1 (stereo unspecified)	-5*	i	i	i	i
Cc1cccc2cc(C(c3nnnn3Cc3ccccc3)N3CCN(C)CC3)c(=O)[nH]c12 (stereo unspecified)	i	47*	i	i	i
COC(=O)c1cccc(Nc2c3c(nc4ccccc24)CCC3)c1	-7*	i	i	i	i
Cc1cc(C(=O)NCC(c2ccco2)N(C)C)ccc1[N+](=O)[O-] (stereo unspecified)	i	71*	i	i	i
O=C(NC(=S)NNC(=O)c1ccc(Cl)cc1Cl)c1cccnc1	i	i	i	i	i
CCCCCC(=O)NNC(=S)NC(=O)c1ccc([N+](=O)[O-])cc1	i	79*	i	i	i
COc1ccc(C(=O)NNC(=O)c2ccc(C(C)(C)C)cc2)cc1	i	i	i	i	i
Cc1ccc(-n2cc(CN3CCC(CO)(Cc4ccccc4)CC3)cn2)cc1	i	i	i	i	i
COc1ccc(C(=O)N2CCN(c3c(C)cccc3C)CC2)cc1OC	i	i	i	17*	i
CC(=O)Nc1ccccc1OCC(=O)NCCC1=CCCCC1	i	i	i	i	i
Cc1ccc2cc(C#N)c(SCc3nnc(-c4ccccc4[N+](=O)[O-])o3)nc2c1	i	i	i	i	i
Oc1ccc(-c2[nH]ncc2-c2cnn(-c3ccccc3)c2)c(O)c1	-5*	i	i	i	i
CCn1cc(CN2CCCC(CO)(Cc3cccc(Cl)c3)C2)cn1 (stereo unspecified)	-6*	i	i	i	i
COc1ccc(CNCc2ccc3c(c2)OCO3)cc1Br	i	43*	i	i	i
COC(=O)c1nn(-c2nc(-c3cccc(OC)c3)cc(C(F)(F)F)n2)cc1[N+](=O)[O-]	i	i	i	i	i
O=C(CC(=O)c1c(F)cccc1Cl)c1ccccc1O	i	84*	i	i	i
CC1CCN(C(=O)CCNS(=O)(=O)c2ccc3c(c2)oc(=O)n3C)CC1	i	i	i	i	i
CCN1CCN(c2nc(N)c([N+](=O)[O-])c(Nc3ccc(C)c(C)c3)n2)CC1	i	i	i	29*	i
C=CCN(CC=C)Cc1c(C)[nH]c2ccc(C(=O)OCC)cc2c1=O	i	i	i	i	i
O=C(CSc1nccc(=O)[nH]1)Nc1cccc2ccccc12	i	i	i	i	i
COc1ccc(NS(=O)(=O)c2ccc(NS(=O)(=O)c3cccs3)cc2)cc1	i	i	i	i	i
